Measurements of several laboratories.
Compare with care: the assays were run in different laboratories.
Target: 5'-AMP-activated protein kinase catalytic subunit alpha-2 (PRKAA2, Homo sapiens, UniProt P54646)

| Structure (SMILES) | effect on | mode | technique | concentration | quantity | result |
| --- | --- | --- | --- | --- | --- | --- |
| COc1cccc2c(NCc3ccccc3)nc(-n3c(N)nc4ccccc43)nc12 | target engagement in cells | inhibitor | chemoproteomics | 20 mM | inhibition | 11.9% |
| COc1cc(Cl)c(C(=O)N[C@@H](CN[C@H]2CC[C@@H](N)CC2)Cc2ccc(C#N)cc2)cc1-c1ccc(CN[C@H](C)c2ccc(C)cc2)o1 | enzyme activity | inhibitor |  | 1 µM | remaining activity | 89% |
| Cc1ccc(C(=O)Nc2ccc(CN3CCN(C)CC3)c(C(F)(F)F)c2)cc1C#Cc1cnc2cccnn12 | enzyme activity |  |  | 23.5 nM | remaining activity | 99% |
| CCCCNc1ncc2c(-c3ccc(F)cc3)nn(C[C@H]3CC[C@H](N)CC3)c2n1 | target engagement in cells | inhibitor | chemoproteomics | 20 mM | inhibition | 22.8% |
| CN([C@@H]1CCc2c(CC(=O)O)c3cc(S(C)(=O)=O)ccc3n2C1)S(=O)(=O)c1ccc(F)cc1 | cell-free assay |  | competition with immobilised ligand | 1 µM | remaining binding | 100% |
| Cc1ccc(C(=O)NCc2ccsc2)cc1C#Cc1cn(C(C)C)c2ncnc(N)c12 | enzyme activity | inhibitor |  | 1 µM | activity vs control | 80% |
| C=CC(=O)Nc1cc(Nc2nccc(Nc3cc(Cl)c(F)cc3C(C)(C)O)n2)c(OC)cc1N1CC[C@@H](N(C)C)C1 | enzyme activity | inhibitor |  | 1 µM | inhibition | 12% |
| CCCCN(CCCC)C(=O)CN1C[C@H](c2cc(OC)c3c(c2)OCO3)[C@@H](C(=O)O)[C@@H]1CC(C)(C)CCC | cell-free assay |  | competition with immobilised ligand | 1 µM | remaining binding | 100% |
| Cc1cc(NC(=O)c2cccc3cc(-c4cccc5[nH]nc(N)c45)ccc23)ccc1F | enzyme activity | inhibitor |  | 0.1 µM | activity vs control | 97% |
| CCCOc1ccc(OC)c(F)c1C(=O)c1ccc(C(=O)N[C@@H]2CNC[C@H]2NC(=O)c2ccc3[nH]ncc3c2)cc1 | enzyme activity | inhibitor |  | 0.75 µM | remaining activity | 6% |
| CC(=O)N1CCC(c2ccc(C(=O)NC(=N)N)cc2C(F)(F)F)CC1 | cell-free assay |  | competition with immobilised ligand | 1 µM | remaining binding | 100% |
| COc1cc(-c2cc(-c3ccc(N4CCNCC4)cc3)cnc2C)cc(OC)c1OC | enzyme activity | inhibitor |  | 1 µM | inhibition | 1% |
